Reference: ChEMBL document CHEMBL1255304, “In vitro phenotypic susceptibility of human immunodeficiency virus type 2 clinical isolates to protease inhibitors” (Antimicrob Agents Chemother, 2008)

Assays:
[1] = system: Human immunodeficiency virus 2; assay: Antiviral activity against HIV 2 subtype A clinical isolate expressing 10I-40D-43I-70K-82F-84V-85L-89V-90M-91T/L-98N/K protease gene sequence from HIV2 infected patient plasma and PBMC obtained at T1 during compound treatment measured after 13 months; format: functional, organism-based; conditions: Human immunodeficiency virus 2, subtype A
Summary of the method: (§1)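 Virus isolated by PBMC coculture from patient samples taken before (T0) or during (T1, T2) protease inhibitor exposure, with protease genes sequenced from plasma and PBMC isolates. Susceptibility was tested in the ANRS PBMC assay, and the 50% inhibitory concentration (IC50) was reported.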

[2] = system: Human immunodeficiency virus type 1 (BRU ISOLATE); assay: (§2) Antiviral activity against Human immunodeficiency virus type 1 (BRU ISOLATE) after […]; format: functional
[3] = as §2; format: functional; conditions: Human immunodeficiency virus 1
[4] = system: Human immunodeficiency virus 2; assay: Antiviral activity against Human immunodeficiency virus type 2 (ISOLATE ROD) after 13 months; format: functional, organism-based; conditions: Human immunodeficiency virus 2, ISOLATE ROD
Summary of the method: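 Reference strain ROD was tested in the ANRS PBMC assay alongside the clinical isolates, and the 50% inhibitory concentration (IC50) was reported.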

[5] = system: Human immunodeficiency virus 2; assay: Antiviral activity against HIV 2 subtype B clinical isolate expressing 14Y-19P-61N-64V-71I-90M-95I protease gene sequence from HIV2 infected patient plasma and PBMC obtained at T2 during compound treatment measured after 3 months; format: functional, organism-based; conditions: Human immunodeficiency virus 2, subtype B\r\n; summary of the method: as §1
[6] = system: Human immunodeficiency virus 2; assay: Antiviral activity against HIV 2 subtype A clinical isolate expressing 10I-17D-40D-43I-46V-66V/A-70R/K protease gene sequence from HIV2 infected patient plasma and PBMC obtained before compound treatment measured after 13 months; format: functional, organism-based; conditions: Human immunodeficiency virus 2, subtype A; summary of the method: as §1
[7] = system: Human immunodeficiency virus 2; assay: Antiviral activity against HIV 2 subtype A clinical isolate expressing 10I-17D-40D-43I-45K/R-46V-54M-64I/V-69K/R-71V/I-90M protease gene sequence from HIV2 infected patient plasma and PBMC obtained at T1 during compound treatment measured after 13 months; format: functional, organism-based; conditions: Human immunodeficiency virus 2, subtype A; summary of the method: as §1
[8] = system: Human immunodeficiency virus 2; assay: Antiviral activity against HIV 2 subtype A clinical isolate expressing 14H-60K/N-65E protease gene sequence from HIV2 infected patient plasma and PBMC obtained before compound treatment measured after 13 months; format: functional, organism-based; conditions: Human immunodeficiency virus 2, subtype A; summary of the method: as §1
[9] = system: Human immunodeficiency virus 2; assay: Antiviral activity against HIV 2 subtype A clinical isolate expressing 14H-17D-43T-68N/D protease gene sequence from HIV2 infected patient plasma and PBMC obtained before compound treatment measured after 13 months; format: functional, organism-based; conditions: Human immunodeficiency virus 2, subtype A; summary of the method: as §1
[10] = system: Human immunodeficiency virus 2; assay: Antiviral activity against HIV 2 subtype B clinical isolate expressing 14Y-19P-33I-61N-71I-75M-84V-90M protease gene sequence from HIV2 infected patient plasma and PBMC obtained at T1 during compound treatment measured after 13 months; format: functional, organism-based; conditions: Human immunodeficiency virus 2, subtype B\r\n; summary of the method: as §1
[11] = system: Human immunodeficiency virus 2; assay: Antiviral activity against HIV 2 subtype B clinical isolate expressing 14Y-61N-99L protease gene sequence from HIV2 infected patient plasma and PBMC obtained before compound treatment measured after 13 months; format: functional, organism-based; conditions: Human immunodeficiency virus 2, subtype B\r\n; summary of the method: as §1
[12] = system: Human immunodeficiency virus 2; assay: Antiviral activity against HIV 2 subtype A clinical isolate expressing 5L/F-14Y/H-17G/D-43T-54I/M-62V/A-70R/K-71I protease gene sequence from HIV2 infected patient plasma and PBMC obtained at T1 during compound treatment measured after 13 months; format: functional, organism-based; conditions: Human immunodeficiency virus 2, subtype A; summary of the method: as §1
[13] = system: Human immunodeficiency virus 2; assay: Antiviral activity against HIV 2 subtype B clinical isolate expressing 12T-14Y-19P-40N-41D-61N-62I-96S-99L protease gene sequence from HIV2 infected patient plasma and PBMC obtained before compound treatment measured after 13 months; format: functional, organism-based; conditions: Human immunodeficiency virus 2, subtype B\r\n; summary of the method: as §1
[14] = system: Human immunodeficiency virus 2; assay: Antiviral activity against HIV 2 subtype B clinical isolate expressing 12Q-14R-17G/D-19P-61N-62I-92A protease gene sequence from HIV2 infected patient plasma and PBMC obtained before compound treatment measured after 13 months; format: functional, organism-based; conditions: Human immunodeficiency virus 2, subtype B\r\n; summary of the method: as §1
[15] = system: Human immunodeficiency virus 2; assay: Antiviral activity against HIV 2 subtype A clinical isolate expressing 14H-40D-70K-72R/K-91T/S protease gene sequence from HIV2 infected patient plasma and PBMC obtained before compound treatment measured after 13 months; format: functional, organism-based; conditions: Human immunodeficiency virus 2, subtype A; summary of the method: as §1
[16] = system: Human immunodeficiency virus 2; assay: Antiviral activity against HIV 2 subtype H expressing 10I-40P-41Y-60H-63N-70T-73G-89L-92E protease gene sequence from HIV2 infected patient plasma and PBMC obtained before compound treatment measured after 13 months; format: functional, organism-based; conditions: Human immunodeficiency virus 2, subtype H; summary of the method: as §1
[17] = system: Human immunodeficiency virus 2; assay: Antiviral activity against HIV 2 subtype A clinical isolate expressing 10V/I-40D-43I-56V-70K-82F-84V-89V-90M protease gene sequence from HIV2 infected patient plasma and PBMC obtained at T2 during compound treatment measured after 3 months; format: functional, organism-based; conditions: Human immunodeficiency virus 2, subtype A; summary of the method: as §1
[18] = system: Human immunodeficiency virus 2; assay: Antiviral activity against HIV 2 subtype H expressing 10I-34E-40P-41Y-60H-63N-70T-73G-82F-89L-92E protease gene sequence from HIV2 infected patient plasma and PBMC obtained at T1 during compound treatment measured after 13 months; format: functional, organism-based; conditions: Human immunodeficiency virus 2, subtype H; summary of the method: as §1
[19] = system: Human immunodeficiency virus 2; assay: Antiviral activity against HIV 2 subtype A clinical isolate expressing 54M-65E-71I-74N-90M protease gene sequence from HIV2 infected patient plasma and PBMC obtained at T1 during compound treatment measured after 13 months; format: functional, organism-based; conditions: Human immunodeficiency virus 2, subtype A; summary of the method: as §1

CC(C)CN(C[C@@H](O)[C@H](Cc1ccccc1)NC(=O)O[C@H]1CCOC1)S(=O)(=O)c1ccc(N)cc1 [AMPRENAVIR]
IC50 [1]: 12 µM | IC90 [1]: 96 µM | IC90 [2]: 0.2 µM | IC50 [3]: 0.02 µM | IC50 [4]: 0.6 µM | IC90 [4]: 4.6 µM | IC50 [5]: 17 µM | IC90 [5]: 140 µM | IC50 [6]: 0.4 µM | IC90 [6]: 3.5 µM | IC50 [7]: 9.5 µM | IC90 [7]: 31 µM | IC50 [8]: 0.9 µM | IC90 [8]: 6.8 µM | IC50 [9]: 0.6 µM | IC90 [9]: 3.8 µM | IC50 [10]: 14 µM | IC90 [10]: 110 µM | IC50 [11]: 0.6 µM | IC90 [11]: 4.6 µM | IC50 [12]: 4.4 µM | IC90 [12]: 13 µM | IC50 [13]: 0.4 µM | IC90 [13]: 2.4 µM | IC50 [14]: 0.4 µM | IC90 [14]: 2.8 µM | IC50 [15]: 0.3 µM | IC90 [15]: 1.6 µM | IC50 [16]: 0.9 µM | IC90 [16]: 2.7 µM | IC50 [17]: 12 µM | IC90 [17]: 95 µM | IC50 [18]: 10 µM | IC90 [18]: 82 µM | IC50 [19]: 4 µM | IC90 [19]: 60 µM
